Source: ChEMBL document CHEMBL4665627 (Eur J Med Chem, 2019)
Values after ≈ are worked out from the molar mass of the structure shown.

What was measured:
Format in all cases: functional
Candida tropicalis = assay: Antifungal activity against Candida tropicalis assessed as inhibition of fungal growth after 24 hrs by CLSI protocol based two fold serial dilution method
Method in brief: (§1)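 Two-fold serial broth dilution in 96-well plates following CLSI; MIC (mM) taken as the lowest concentration giving complete growth inhibition; MIC values from three independent experiments.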

Klebsiella pneumoniae = assay: Antibacterial activity against Klebsiella pneumoniae assessed as inhibition of bacterial growth after 24 hrs by CLSI protocol based two fold serial dilution method; method in brief: as §1
Enterococcus faecalis = assay: Antibacterial activity against Enterococcus faecalis assessed as inhibition of bacterial growth after 24 hrs by CLSI protocol based two fold serial dilution method; method in brief: as §1
Candida albicans [1] = assay: Antifungal activity against Candida albicans ATCC 90023 assessed as inhibition of fungal growth after 24 hrs by CLSI protocol based two fold serial dilution method; method in brief: as §1
Escherichia coli [2] = assay: Antibacterial activity against Escherichia coli ATCC 25922 assessed as inhibition of bacterial growth after 24 hrs by CLSI protocol based two fold serial dilution method; method in brief: as §1
Staphylococcus aureus [3] = assay: Antibacterial activity against Staphylococcus aureus ATCC 25923 assessed as inhibition of bacterial growth after 24 hrs by CLSI protocol based two fold serial dilution method; method in brief: as §1
Staphylococcus aureus [4] = assay: Antibacterial activity against Staphylococcus aureus ATCC 29213 assessed as inhibition of bacterial growth after 24 hrs by CLSI protocol based two fold serial dilution method
Acinetobacter baumannii = assay: Antibacterial activity against Acinetobacter baumannii assessed as inhibition of bacterial growth after 24 hrs by CLSI protocol based two fold serial dilution method; method in brief: as §1
Candida parapsilosis = assay: Antifungal activity against Candida parapsilosis ATCC 22019 assessed as inhibition of fungal growth after 24 hrs by CLSI protocol based two fold serial dilution method; conditions: Lodderomyces parapsilosis; method in brief: as §1
Pseudomonas aeruginosa [5] = assay: Antibacterial activity against Pseudomonas aeruginosa ATCC 27853 assessed as inhibition of bacterial growth after 24 hrs by CLSI protocol based two fold serial dilution method; method in brief: as §1
Aspergillus fumigatus = assay: Antifungal activity against Aspergillus fumigatus assessed as inhibition of fungal growth after 24 hrs by CLSI protocol based two fold serial dilution method; method in brief: as §1
Staphylococcus aureus [6] = assay: Antibacterial activity against methicillin-resistant Staphylococcus aureus N315 assessed as inhibition of bacterial growth after 24 hrs by CLSI protocol based two fold serial dilution method
Staphylococcus aureus [7] = assay: Antibacterial activity against Staphylococcus aureus assessed as inhibition of bacterial growth after 24 hrs by CLSI protocol based two fold serial dilution method; method in brief: as §1
Candida albicans [8] = assay: Antifungal activity against Candida albicans assessed as inhibition of fungal growth after 24 hrs by CLSI protocol based two fold serial dilution method; method in brief: as §1
Pseudomonas aeruginosa [9] = assay: Antibacterial activity against Pseudomonas aeruginosa assessed as inhibition of bacterial growth after 24 hrs by CLSI protocol based two fold serial dilution method; method in brief: as §1
Escherichia coli [10] = assay: Antibacterial activity against Escherichia coli assessed as inhibition of bacterial growth after 24 hrs by CLSI protocol based two fold serial dilution method; method in brief: as §1

Q: `C=CCN1CCN(c2cc3c(cc2F)c(=O)c(-c2csc(N)n2)cn3CC)CC1` was tested. Which MIC (Candida tropicalis) did it give?
A: 155 µM (≈ 64.1 µg/mL)

Q: And the MIC (Klebsiella pneumoniae)?
A: 77 µM (≈ 31.8 µg/mL)

Q: What about the MIC (Enterococcus faecalis) of the same compound?
A: 155 µM (≈ 64.1 µg/mL)

Q: And the MIC (Candida albicans [1])?
A: 77 µM (≈ 31.8 µg/mL)

Q: And the MIC (Escherichia coli [2])?
A: 155 µM (≈ 64.1 µg/mL)

Q: And the MIC (Staphylococcus aureus [3])?
A: 19 µM (≈ 7.86 µg/mL)

Q: And the MIC (Staphylococcus aureus [4])?
A: 39 µM (≈ 16.1 µg/mL)

Q: What about the MIC (Acinetobacter baumannii) of the same compound?
A: 77 µM (≈ 31.8 µg/mL)

Q: And the MIC (Candida parapsilosis)?
A: 155 µM (≈ 64.1 µg/mL)

Q: And the MIC (Pseudomonas aeruginosa [5])?
A: 155 µM (≈ 64.1 µg/mL)

Q: What about the MIC (Aspergillus fumigatus) of the same compound?
A: 77 µM (≈ 31.8 µg/mL)

Q: What about the MIC (Staphylococcus aureus [6]) of the same compound?
A: 78 µM (≈ 32.3 µg/mL)

Q: And the MIC (Staphylococcus aureus [7])?
A: 155 µM (≈ 64.1 µg/mL)

Q: And the MIC (Candida albicans [8])?
A: 77 µM (≈ 31.8 µg/mL)

Q: And the MIC (Pseudomonas aeruginosa [9])?
A: 155 µM (≈ 64.1 µg/mL)

Q: And the MIC (Escherichia coli [10])?
A: 77 µM (≈ 31.8 µg/mL)

Q: With `CCn1cc(-c2csc(N)n2)c(=O)c2cc(F)c(N3CCN(CC(C)=O)CC3)cc21` as the compound, how does the MIC (Candida tropicalis) read?
A: 298 µM (≈ 128 µg/mL)

Q: What about the MIC (Klebsiella pneumoniae) of the same compound?
A: 37 µM (≈ 15.9 µg/mL)

Q: What about the MIC (Enterococcus faecalis) of the same compound?
A: 149 µM (≈ 64 µg/mL)

Q: What about the MIC (Candida albicans [1]) of the same compound?
A: 37 µM (≈ 15.9 µg/mL)

Q: What about the MIC (Escherichia coli [2]) of the same compound?
A: 298 µM (≈ 128 µg/mL)

Q: And the MIC (Staphylococcus aureus [3])?
A: 19 µM (≈ 8.16 µg/mL)

Q: And the MIC (Staphylococcus aureus [4])?
A: 298 µM (≈ 128 µg/mL)

Q: What about the MIC (Acinetobacter baumannii) of the same compound?
A: 298 µM (≈ 128 µg/mL)

Q: And the MIC (Candida parapsilosis)?
A: 298 µM (≈ 128 µg/mL)

Q: What about the MIC (Pseudomonas aeruginosa [5]) of the same compound?
A: 149 µM (≈ 64 µg/mL)

Q: What about the MIC (Aspergillus fumigatus) of the same compound?
A: 597 µM (≈ 256 µg/mL)

Q: What about the MIC (Staphylococcus aureus [6]) of the same compound?
A: 298 µM (≈ 128 µg/mL)

Q: What about the MIC (Staphylococcus aureus [7]) of the same compound?
A: 37 µM (≈ 15.9 µg/mL)

Q: And the MIC (Candida albicans [8])?
A: 597 µM (≈ 256 µg/mL)

Q: And the MIC (Pseudomonas aeruginosa [9])?
A: 597 µM (≈ 256 µg/mL)

Q: And the MIC (Escherichia coli [10])?
A: 597 µM (≈ 256 µg/mL)

Q: With `CCn1cc(-c2csc(N)n2)c(=O)c2cc(N3CCN(CC(C)=O)CC3)c(Cl)cc21` as the compound, how does the MIC (Candida tropicalis) read?
A: 288 µM (≈ 128 µg/mL)

Q: And the MIC (Klebsiella pneumoniae)?
A: 72 µM (≈ 32.1 µg/mL)

Q: What about the MIC (Enterococcus faecalis) of the same compound?
A: 288 µM (≈ 128 µg/mL)

Q: What about the MIC (Candida albicans [1]) of the same compound?
A: 144 µM (≈ 64.2 µg/mL)

Q: And the MIC (Escherichia coli [2])?
A: 288 µM (≈ 128 µg/mL)

Q: And the MIC (Staphylococcus aureus [3])?
A: 288 µM (≈ 128 µg/mL)

Q: And the MIC (Staphylococcus aureus [4])?
A: 575 µM (≈ 256 µg/mL)

Q: What about the MIC (Acinetobacter baumannii) of the same compound?
A: 288 µM (≈ 128 µg/mL)

Q: What about the MIC (Candida parapsilosis) of the same compound?
A: 288 µM (≈ 128 µg/mL)

Q: What about the MIC (Pseudomonas aeruginosa [5]) of the same compound?
A: 36 µM (≈ 16.1 µg/mL)

Q: What about the MIC (Aspergillus fumigatus) of the same compound?
A: 575 µM (≈ 256 µg/mL)

Q: What about the MIC (Staphylococcus aureus [6]) of the same compound?
A: 72 µM (≈ 32.1 µg/mL)

Q: And the MIC (Staphylococcus aureus [7])?
A: 144 µM (≈ 64.2 µg/mL)

Q: What about the MIC (Candida albicans [8]) of the same compound?
A: 575 µM (≈ 256 µg/mL)

Q: And the MIC (Pseudomonas aeruginosa [9])?
A: 288 µM (≈ 128 µg/mL)

Q: What about the MIC (Escherichia coli [10]) of the same compound?
A: 1150 µM (≈ 513 µg/mL)

Q: With `CCn1cc(-c2csc(N)n2)c(=O)c2cc(F)c(N3CCN(C)CC3)cc21` as the compound, how does the MIC (Candida tropicalis) read?
A: 661 µM (≈ 256 µg/mL)

Q: What about the MIC (Klebsiella pneumoniae) of the same compound?
A: 83 µM (≈ 32.2 µg/mL)

Q: And the MIC (Enterococcus faecalis)?
A: 331 µM (≈ 128 µg/mL)

Q: And the MIC (Candida albicans [1])?
A: 165 µM (≈ 63.9 µg/mL)

Q: And the MIC (Escherichia coli [2])?
A: 165 µM (≈ 63.9 µg/mL)

Q: And the MIC (Staphylococcus aureus [3])?
A: 41 µM (≈ 15.9 µg/mL)

Q: And the MIC (Staphylococcus aureus [4])?
A: 331 µM (≈ 128 µg/mL)

Q: What about the MIC (Acinetobacter baumannii) of the same compound?
A: 331 µM (≈ 128 µg/mL)

Q: What about the MIC (Candida parapsilosis) of the same compound?
A: 331 µM (≈ 128 µg/mL)

Q: What about the MIC (Pseudomonas aeruginosa [5]) of the same compound?
A: 165 µM (≈ 63.9 µg/mL)

Q: What about the MIC (Aspergillus fumigatus) of the same compound?
A: 331 µM (≈ 128 µg/mL)

Q: And the MIC (Staphylococcus aureus [6])?
A: 331 µM (≈ 128 µg/mL)

Q: What about the MIC (Staphylococcus aureus [7]) of the same compound?
A: 165 µM (≈ 63.9 µg/mL)

Q: And the MIC (Candida albicans [8])?
A: 165 µM (≈ 63.9 µg/mL)

Q: What about the MIC (Pseudomonas aeruginosa [9]) of the same compound?
A: 331 µM (≈ 128 µg/mL)

Q: What about the MIC (Escherichia coli [10]) of the same compound?
A: 661 µM (≈ 256 µg/mL)

Q: Which results are given for `CCn1cc(-c2csc(N)n2)c(=O)c2cc(F)c(N3CCN(Cc4ccc(Cl)c(Cl)c4)CC3)cc21`?
A: MIC (Candida tropicalis): 482 µM (≈ 257 µg/mL); MIC (Klebsiella pneumoniae): 241 µM (≈ 128 µg/mL); MIC (Enterococcus faecalis): 30 µM (≈ 16 µg/mL); MIC (Candida albicans [1]): 482 µM (≈ 257 µg/mL); MIC (Escherichia coli [2]): 15 µM (≈ 7.99 µg/mL); MIC (Staphylococcus aureus [3]): 241 µM (≈ 128 µg/mL); MIC (Staphylococcus aureus [4]): 241 µM (≈ 128 µg/mL); MIC (Acinetobacter baumannii): 482 µM (≈ 257 µg/mL); MIC (Candida parapsilosis): 8 µM (≈ 4.26 µg/mL); MIC (Pseudomonas aeruginosa [5]): 241 µM (≈ 128 µg/mL); MIC (Aspergillus fumigatus): 241 µM (≈ 128 µg/mL); MIC (Staphylococcus aureus [6]): 15 µM (≈ 7.99 µg/mL); MIC (Staphylococcus aureus [7]): 482 µM (≈ 257 µg/mL); MIC (Candida albicans [8]): 482 µM (≈ 257 µg/mL); MIC (Pseudomonas aeruginosa [9]): 482 µM (≈ 257 µg/mL); MIC (Escherichia coli [10]): 241 µM (≈ 128 µg/mL)
